Here are results for six molecules from ChEMBL document CHEMBL1123091, “Synthesis and antiviral evaluation of nucleosides of 5-methylimidazole-4-carboxamide” (J Med Chem, 1985).

Data set [1] has as its system Vesicular stomatitis virus. The experiment in a line: Compound was tested for antiviral activity in HeLa Cell cultures, against vesicular stomatitis virus (VSV), cytopathic effect induced by the virus (CPE). It is filed as functional. A digest of the protocol:
(§1)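 HeLa cells grown to confluency in petri dishes, then infected (or mock-infected) with VSV at 0.01 PFU/cell. Test compound added at a range of concentrations.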
In general terms: Protection from cytopathic effect is a common read-out in antiviral testing.

Data set [2] is described as follows: Compound was tested for antiviral activity in HeLa Cell cultures, against herpes simplex virus type 1 (HSV-1). It is filed as organism-based. Particulars: human alphaherpesvirus 1, HeLa cell cultures; read-out: Tox50. A digest of the protocol:
(§2)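 HeLa cells grown to confluency in petri dishes, then infected (or mock-infected) with HSV-1 at 0.5 PFU/cell. Test compound added at a range of concentrations.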

Data set [3] in a line: Compound was tested for antiviral activity in HeLa Cell cultures, against vesicular stomatitis virus (VSV). Format: ADME, organism-based. The note with it: read-out: Tox50. A digest of the protocol:
as §1

Data set [4] has as its system Human alphaherpesvirus 1. The experiment in a line: Compound was tested for antiviral activity in HeLa Cell cultures, against herpes simplex virus type 1 (HSV-1), cytopathic effect induced by the virus (CPE). It is filed as functional. In a few lines:
as §2

Data set [5] concerns Human alphaherpesvirus 1. The experiment in a line: Compound was tested for antiviral activity in HeLa Cell cultures, against herpes simplex virus type 1 (HSV-1) expressed as cytopathic effect induced by the virus (CPE). It is filed as functional. In a few lines:
as §2

Data set [6] can be described thus: Compound was tested for antiviral activity in HeLa Cell cultures against herpes simplex virus type 1 (HSV-1). It is filed as organism-based. The note with it: human alphaherpesvirus 1, HeLa cell cultures; read-out: Tox50. In a few lines: as §2
Data set [7] can be described thus: Compound was tested for antiviral activity in HeLa Cell cultures against vesicular stomatitis virus (VSV). Format: ADME, organism-based. Particulars: read-out: Tox50. A digest of the protocol: as §1
In data set [8] the test system is Vesicular stomatitis virus. The experiment in a line: Compound was tested for antiviral activity in HeLa Cell cultures, against vesicular stomatitis virus (VSV) expressed as cytopathic effect induced by the virus (CPE). Format: functional. A digest of the protocol:
as §1

Each structure is given as a SMILES string. Converted amounts (≈) assume the structure as drawn.

`Cc1c(C(N)=O)ncn1[C@@H]1C[C@H](O)[C@@H](CO)O1`: the CPE50 in data set [1] was 150 µg/mL; in data set [4], more than 200 µg/mL. Also, the results for the CC50 in data set [2] and in data set [3] were more than 200 µg/mL and more than 400 µg/mL, respectively.

On to `Cc1c(C(N)=O)ncn1[C@H]1C[C@H](O)[C@@H](CO)O1`, for which the CPE50 in data set [5] and in data set [8] was 150 µg/mL throughout. Further, the CC50 in data set [6] was 300 µg/mL (≈ 1240 µM); in data set [7] it was more than 400 µg/mL.

In the case of `Cc1[nH]cnc1C(N)=O`, in data set [2], the CC50 was more than 200 µg/mL. Besides, the CPE50 in data set [4] is more than 200 µg/mL.

Consider `Cc1c(C(N)=O)ncn1COCCO`, for which the CPE50 is 180 µg/mL in data set [1] and more than 200 µg/mL in data set [4]. Moreover, the CC50 in data set [2] and in data set [3] was more than 200 µg/mL in each case.

In the case of `Cc1c(C(N)=O)ncn1C1O[C@H](CO)[C@@H](O)[C@H]1O` (some centres not stated), the results for the CPE50 in data set [1] and in data set [4] were 125 µg/mL and 75 µg/mL, respectively. The CC50 in data set [2] and in data set [3] was more than 400 µg/mL in each case.

For `NC(=O)c1ncn([C@@H]2O[C@H](CO)[C@@H](O)[C@H]2O)n1` [RIBAVIRIN], the CPE50 in data set [1] worked out at 15 µg/mL; in data set [4], 75 µg/mL. Besides, the CC50 in data set [2] and in data set [3] was 400 µg/mL (≈ 1640 µM) throughout.
